In ChEMBL document CHEMBL5329223, “Newly synthesized 6-substituted piperazine/phenyl-9-cyclopentyl containing purine nucleobase analogs act as potent anticancer agents and induce apoptosis via inhibiting Src in hepatocellular carcinoma cells” (RSC Med Chem, 2023):
pIC50: −log10 of the molar value. The source made the active and inactive calls. No cut-off for these calls is given here.

Experiments:
SNU-423 = assay: Cytotoxicity against human SNU-423 cells assessed as cell growth inhibition incubated for 72 hrs by SRB assay; assay type: functional, cell-based; conditions: SNU-423, 72 h
Method in brief: (§1)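 Cells seeded at 1000–3000 per well, treated after 24 h with 2.5–40 μM (40, 20, 10, 5, 2.5 μM) for 72 h, in duplicate or triplicate; DMSO negative control. Fixed with 10% TCA 1 h at 4 °C, stained with 0.4% SRB in 1% acetic acid, dye solubilized in 10 mM TBS, A515 read; OD normalized to DMSO control, IC50 from growth-inhibition curves.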

HCT-116 = assay: Cytotoxicity against human HCT-116 cells assessed as cell growth inhibition incubated for 72 hrs by SRB assay; assay type: functional, cell-based; conditions: for pIC50: HCT-116, 72 h; method in brief: as §1
SNU-182 = assay: Cytotoxicity against human SNU-182 cells assessed as cell growth inhibition incubated for 72 hrs by SRB assay; assay type: functional, cell-based; conditions: SNU-182, 72 h; method in brief: as §1
PLC = assay: Cytotoxicity against human PLC cells assessed as cell growth inhibition incubated for 72 hrs by SRB assay; assay type: functional, cell-based; method in brief: as §1
SNU-398 = assay: Cytotoxicity against human SNU-398 cells assessed as cell growth inhibition incubated for 72 hrs by SRB assay; assay type: functional, cell-based; conditions: SNU-398, 72 h; method in brief: as §1
SNU-387 = assay: Cytotoxicity against human SNU-387 cells assessed as cell growth inhibition incubated for 72 hrs by SRB assay; assay type: functional, cell-based; conditions: SNU-387, 72 h; method in brief: as §1
Mahlavu [1] = assay: Cytotoxicity against human Mahlavu cells assessed as cell growth inhibition incubated for 72 hrs by SRB assay; assay type: functional, cell-based; method in brief: as §1
SNU-449 = assay: Cytotoxicity against human SNU-449 cells assessed as cell growth inhibition incubated for 72 hrs by SRB assay; assay type: functional, cell-based; conditions: SNU-449, 72 h; method in brief: as §1
MCF7 = assay: Cytotoxicity against human MCF7 cells assessed as cell growth inhibition incubated for 72 hrs by SRB assay; assay type: functional, cell-based; conditions: for pIC50: MCF7, 72 h; method in brief: as §1
HepG2 = assay: Cytotoxicity against human HepG2 cells assessed as cell growth inhibition incubated for 72 hrs by SRB assay; assay type: functional, cell-based; conditions: HepG2, 72 h; method in brief: as §1
[2] = Cytotoxicity against human FOCUS cells assessed as cell growth inhibition incubated for 72 hrs by SRB assay; assay type: functional, cell-based; method in brief: as §1
SNU-475 = assay: Cytotoxicity against human SNU-475 cells assessed as cell growth inhibition incubated for 72 hrs by SRB assay; assay type: functional, cell-based; conditions: SNU-475, 72 h; method in brief: as §1
Hep 3B2 = assay: Cytotoxicity against human Hep3B cells assessed as cell growth inhibition incubated for 72 hrs by SRB assay; assay type: functional, cell-based; method in brief: as §1
Huh-7 [3] = assay: Cytotoxicity against human Huh-7 cells assessed as cell growth inhibition incubated for 72 hrs by SRB assay; assay type: functional, cell-based; conditions: for pIC50: Huh-7, 72 h; method in brief: as §1
Huh-7 [4] = assay: Upregulation of intracellular ATP level in human Huh-7 cells at 5 uM incubated for 72 hrs by Kinase Glo assay; assay type: functional, cell-based
Method in brief: (§2)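 Huh7 and Mahlavu cells grown 24 h, then treated with 5 μM for 72 h. Lysates protein-normalized by Bradford; ATP read by Kinase-Glo Plus luminescence per kit protocol. Staurosporine positive control, DMSO negative control.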

Mahlavu [5] = assay: Upregulation of intracellular ATP level in human Mahlavu cells at 5 uM incubated for 72 hrs by Kinase Glo assay; assay type: functional, cell-based; method in brief: as §2
Huh-7 [6] = assay: Induction of apoptosis in human Huh-7 cells assessed as increase in PARP-1 cleavage at 5 uM incubated for 72 hrs by Western blot analysis; assay type: functional, cell-based
Method in brief: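 Huh7 cells (300 000 per dish) treated 24 h after seeding with 5 μM or DMSO for 72 h. Immunoblot for PARP-1, phospho-Src Tyr416, Src, Rb, phospho-Rb Ser807/811, Cdk2; calnexin and actin as loading controls.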

Huh-7 [7] = assay: Induction of cell cycle arrest in human Huh-7 cells assessed as increase in accumulation of cells at subG1 phase at 5 uM incubated for 72 hrs by PI staining based flow cytometry; assay type: functional
Method in brief: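 Huh7 and Mahlavu cells serum-starved 24 h to synchronize, then given 5 μM or DMSO in fresh growth medium for 72 h. Trypsinized, fixed in ice-cold 70% ethanol at least 3 h at −20 °C, PI-stained with a cell cycle kit, analyzed by flow cytometry for SubG1.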

Huh-7 [8] = assay: Cytotoxicity against human Huh-7 cells assessed as cell growth inhibition at 0.625 to 5 uM measured upto 72 hrs by RT-CES analysis; assay type: functional, cell-based; conditions: dose 0.625-5 µM
Method in brief: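 Huh7 cells, 2000 per well, treated 24 h after seeding alongside DMSO control; cell index from impedance recorded every 30 min; plots for each concentration normalized to DMSO-treated cells.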

Huh-7 [9] = assay: Induction of morphological changes in human Huh-7 cells assessed as horseshoe-like condensed nuclei at 5 uM incubated for 72 hrs by Hoechst 33258 dye based microscopy; assay type: functional, cell-based
Method in brief: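 Huh7 cells on coverslips (50 000 per well) given 5 μM or DMSO 24 h after seeding for 72 h; permeabilized with ice-cold methanol 10 min, Hoechst 33258 stain 5 min in the dark, imaged by fluorescence microscopy with 40× objective.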

SMILES | pIC50 (SNU-423) | pIC50 (HCT-116) | pIC50 (SNU-182) | pIC50 (PLC) | pIC50 (SNU-398) | pIC50 (SNU-387) | pIC50 (Mahlavu [1]) | pIC50 (SNU-449) | pIC50 (MCF7) | pIC50 (HepG2) | pIC50 [2] | pIC50 (SNU-475) | pIC50 (Hep 3B2) | pIC50 (Huh-7 [3]) | further results
CC(C)(C)c1ccc(-c2ncnc3c2ncn3C2CCCC2)cc1 | 5.40 | 5.18 | 4.91 | 5.47 | 5.74 | 5.70 | 5.40 | 5.16 | 4.90 | 5.57 | 5.70 | 4.91 | 5.17 | 5.20 | 
Clc1ccc(-c2ncnc3c2ncn3C2CCCC2)cc1 |  |  |  |  |  |  |  |  |  |  |  |  |  | 4.81 | growth inhibition (GI) (HCT-116): inactive; growth inhibition (GI) (MCF7): inactive
FC(F)(F)Oc1ccc(-c2ncnc3c2ncn3C2CCCC2)cc1 |  | 4.58 |  |  |  |  |  |  | 4.62 |  |  |  |  | 4.82 | 
Cc1ccc(-c2ncnc3c2ncn3C2CCCC2)cc1 |  | 4.65 |  |  |  |  |  |  | 4.75 |  |  |  |  | 4.62 | 
Brc1ccc(-c2ncnc3c2ncn3C2CCCC2)cc1 |  |  |  |  |  |  |  |  | 4.25 |  |  |  |  | 4.80 | inhibition (HCT-116): inactive
O=S(=O)(c1ccc(Br)cc1)N1CCN(c2ncnc3c2ncn3C2CCCC2)CC1 | 4.98 | 5.08 | 4.22 | 5.04 | 5.40 | 4.80 | 4.69 | 5.07 | 5.19 | 5.20 | 4.80 | 5.05 | 5.37 | 5.10 | 
CC(C)c1ccc(S(=O)(=O)N2CCN(c3ncnc4c3ncn4C3CCCC3)CC2)cc1 |  | 4.94 |  |  |  |  |  |  | 4.76 |  |  |  |  | 4.83 | 
c1ccc(-c2ncnc3c2ncn3C2CCCC2)cc1 |  | 4.86 |  |  |  |  |  |  | 4.80 |  |  |  |  | 4.89 | 
Clc1ccc(N2CCN(c3ncnc4c3ncn4C3CCCC3)CC2)cc1Cl | 5.00 | 7.40 | 4.19 | 5.15 | 6.70 | 4.70 | 7.00 | > 7.00 | 6.80 | 7.70 | 6.30 | 5.60 | 7.52 | 7.40 | 
Cc1ccc(S(=O)(=O)N2CCN(c3ncnc4c3ncn4C3CCCC3)CC2)cc1 |  | 3.71 |  |  |  |  |  |  | 3.77 |  |  |  |  | 4.31 | 
CN[C@@H]1C[C@H]2O[C@@](C)([C@@H]1OC)n1c3ccccc3c3c4c(c5c6ccccc6n2c5c31)C(=O)NC4 |  |  |  |  |  |  |  |  |  |  |  |  |  |  | Activity (Huh-7 [4]): inactive; Activity (Mahlavu [5]): inactive
Fc1ccc(N2CCN(c3ncnc4c3ncn4C3CCCC3)CC2)cc1 | 4.80 | 5.80 | 4.39 | 5.22 | 6.00 | 4.59 | 5.15 | 5.48 | 5.04 | 6.30 | 5.82 | 5.15 | 5.37 | 5.82 | Activity (Huh-7 [6]): Active; Activity (Huh-7 [4]): inactive; Activity (Huh-7 [7]): Active; Activity (Mahlavu [5]): inactive; growth inhibition (GI) (Huh-7 [8]): Active; Activity (Huh-7 [9]): Active
OC[C@H]1O[C@@H](n2cnc3c2N=CNC[C@H]3O)C[C@@H]1O |  |  |  |  |  |  |  |  |  |  |  |  |  |  | growth inhibition (GI) (HCT-116): inactive; growth inhibition (GI) (MCF7): inactive; growth inhibition (GI) (Huh-7 [3]): inactive
